Reference: ChEMBL document CHEMBL5058577, “EUbOPEN Chemogenomics Library 2 (Multiplex)” (2022)

System: HEK-293T
Assay: Multiplex assay against HEK293T
Assay type: toxicity, cell-based
Details: human
How it was run: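 Live cells carried four stains from seeding: Hoechst33342, BioTracker Green Microtubule Cytoskeleton Dye, MitoTracker Red and Annexin V Alexa Fluor 680. They were imaged on a CQ1 microscope at 37°C and 5% CO2 after compound addition. Using CellPathfinder machine-learning gating, cells were split into Hoechst high-intensity objects or normal cells, normal cells into healthy, pyknosed or fragmented nuclei, and pyknosed cells into mitotic or apoptotic; tubulin, mitochondrial-mass and membrane-permeability phenotypes are per cents of healthy-nucleus cells.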

[1] = 12 h, 1 µM, compound concentration 1 uM, replicate 1
[2] = 12 h, 1 µM, compound concentration 1 uM, replicate 2
[3] = 12 h, 10 µM, compound concentration 10 uM, replicate 1
[4] = 12 h, 10 µM, compound concentration 10 uM, replicate 2
[5] = 24 h, 1 µM, compound concentration 1 uM, replicate 1
[6] = 24 h, 1 µM, compound concentration 1 uM, replicate 2
[7] = 24 h, 10 µM, compound concentration 10 uM, replicate 1
[8] = 24 h, 10 µM, compound concentration 10 uM, replicate 2
[9] = 48 h, 1 µM, compound concentration 1 uM, replicate 1
[10] = 48 h, 1 µM, compound concentration 1 uM, replicate 2
[11] = 48 h, 10 µM, compound concentration 10 uM, replicate 1
[12] = 48 h, 10 µM, compound concentration 10 uM, replicate 2

CCOc1c2c(c(OCC)c3ncccc13)CN(c1ccc(CS(=O)(=O)NC(=O)Cc3ccccc3OC)cc1C)C2=O
Population Apoptotic (%) [1]: 33%
Population Fragmented Nuclei (%) [1]: 3%
Population Healthy Nuclei (%) [1]: 81%
Population Hoechst High Intensity Objects (%) [1]: 6%
Population Membrane Permeable-Phenotype (%) [1]: 0%
Population Mitochondria Different-Phenotype (%) [1]: 43%
Population Mitotic Cells (%) [1]: 66%
Population Normal (%) [1]: 93%
Population Pyknosed Nuclei (%) [1]: 14%
Population Tubulin-Different-Phenotype (%) [1]: 31%
Total Cell Count [1]: 356
Population Apoptotic (%) [2]: 35%
Population Fragmented Nuclei (%) [2]: 5%
Population Healthy Nuclei (%) [2]: 82%
Population Hoechst High Intensity Objects (%) [2]: 5%
Population Mitochondria Different-Phenotype (%) [2]: 54%
Population Mitotic Cells (%) [2]: 64%
Population Normal (%) [2]: 94%
Population Pyknosed Nuclei (%) [2]: 12%
Population Tubulin-Different-Phenotype (%) [2]: 16%
Total Cell Count [2]: 355
Population Apoptotic (%) [3]: 45%
Population Fragmented Nuclei (%) [3]: 9%
Population Healthy Nuclei (%) [3]: 78%
Population Hoechst High Intensity Objects (%) [3]: 4%
Population Membrane Permeable-Phenotype (%) [3]: 0%
Population Mitochondria Different-Phenotype (%) [3]: 49%
Population Mitotic Cells (%) [3]: 54%
Population Normal (%) [3]: 95%
Population Pyknosed Nuclei (%) [3]: 12%
Population Tubulin-Different-Phenotype (%) [3]: 34%
Total Cell Count [3]: 367
Population Apoptotic (%) [4]: 53%
Population Fragmented Nuclei (%) [4]: 7%
Population Healthy Nuclei (%) [4]: 76%
Population Hoechst High Intensity Objects (%) [4]: 9%
Population Mitochondria Different-Phenotype (%) [4]: 72%
Population Mitotic Cells (%) [4]: 46%
Population Normal (%) [4]: 90%
Population Pyknosed Nuclei (%) [4]: 16%
Population Tubulin-Different-Phenotype (%) [4]: 29%
Total Cell Count [4]: 362
Population Apoptotic (%) [5]: 35%
Population Fragmented Nuclei (%) [5]: 11%
Population Healthy Nuclei (%) [5]: 73%
Population Hoechst High Intensity Objects (%) [5]: 5%
Population Membrane Permeable-Phenotype (%) [5]: 0%
Population Mitochondria Different-Phenotype (%) [5]: 28%
Population Mitotic Cells (%) [5]: 64%
Population Normal (%) [5]: 94%
Population Pyknosed Nuclei (%) [5]: 14%
Population Tubulin-Different-Phenotype (%) [5]: 20%
Total Cell Count [5]: 462
Population Apoptotic (%) [6]: 27%
Population Fragmented Nuclei (%) [6]: 5%
Population Healthy Nuclei (%) [6]: 85%
Population Hoechst High Intensity Objects (%) [6]: 3%
Population Mitochondria Different-Phenotype (%) [6]: 27%
Population Mitotic Cells (%) [6]: 72%
Population Normal (%) [6]: 96%
Population Pyknosed Nuclei (%) [6]: 8%
Population Tubulin-Different-Phenotype (%) [6]: 10%
Total Cell Count [6]: 473
Population Apoptotic (%) [7]: 18%
Population Fragmented Nuclei (%) [7]: 10%
Population Healthy Nuclei (%) [7]: 75%
Population Hoechst High Intensity Objects (%) [7]: 4%
Population Membrane Permeable-Phenotype (%) [7]: 0%
Population Mitochondria Different-Phenotype (%) [7]: 36%
Population Mitotic Cells (%) [7]: 81%
Population Normal (%) [7]: 95%
Population Pyknosed Nuclei (%) [7]: 14%
Population Tubulin-Different-Phenotype (%) [7]: 28%
Total Cell Count [7]: 446
Population Apoptotic (%) [8]: 32%
Population Fragmented Nuclei (%) [8]: 8%
Population Healthy Nuclei (%) [8]: 82%
Population Hoechst High Intensity Objects (%) [8]: 8%
Population Membrane Permeable-Phenotype (%) [8]: 1%
Population Mitochondria Different-Phenotype (%) [8]: 49%
Population Mitotic Cells (%) [8]: 67%
Population Normal (%) [8]: 91%
Population Pyknosed Nuclei (%) [8]: 9%
Population Tubulin-Different-Phenotype (%) [8]: 17%
Total Cell Count [8]: 481
Population Apoptotic (%) [9]: 29%
Population Fragmented Nuclei (%) [9]: 13%
Population Healthy Nuclei (%) [9]: 79%
Population Hoechst High Intensity Objects (%) [9]: 3%
Population Membrane Permeable-Phenotype (%) [9]: 0%
Population Mitochondria Different-Phenotype (%) [9]: 20%
Population Mitotic Cells (%) [9]: 70%
Population Normal (%) [9]: 96%
Population Pyknosed Nuclei (%) [9]: 6%
Population Tubulin-Different-Phenotype (%) [9]: 13%
Total Cell Count [9]: 822
Population Apoptotic (%) [10]: 33%
Population Fragmented Nuclei (%) [10]: 11%
Population Healthy Nuclei (%) [10]: 83%
Population Hoechst High Intensity Objects (%) [10]: 1%
Population Mitochondria Different-Phenotype (%) [10]: 14%
Population Mitotic Cells (%) [10]: 66%
Population Normal (%) [10]: 98%
Population Pyknosed Nuclei (%) [10]: 5%
Population Tubulin-Different-Phenotype (%) [10]: 7%
Total Cell Count [10]: 770
Population Apoptotic (%) [11]: 41%
Population Fragmented Nuclei (%) [11]: 13%
Population Healthy Nuclei (%) [11]: 78%
Population Hoechst High Intensity Objects (%) [11]: 4%
Population Membrane Permeable-Phenotype (%) [11]: 1%
Population Mitochondria Different-Phenotype (%) [11]: 32%
Population Mitotic Cells (%) [11]: 58%
Population Normal (%) [11]: 95%
Population Pyknosed Nuclei (%) [11]: 8%
Population Tubulin-Different-Phenotype (%) [11]: 16%
Total Cell Count [11]: 631
Population Apoptotic (%) [12]: 33%
Population Fragmented Nuclei (%) [12]: 12%
Population Healthy Nuclei (%) [12]: 81%
Population Hoechst High Intensity Objects (%) [12]: 3%
Population Membrane Permeable-Phenotype (%) [12]: 0%
Population Mitochondria Different-Phenotype (%) [12]: 22%
Population Mitotic Cells (%) [12]: 66%
Population Normal (%) [12]: 96%
Population Pyknosed Nuclei (%) [12]: 6%
Population Tubulin-Different-Phenotype (%) [12]: 11%
Total Cell Count [12]: 724

CSc1ccccc1N1CCN(CCCCCC(=O)NC2CCCc3ccccc32)CC1.Cl (stereo not given)
Population Apoptotic (%) [1]: 45%
Population Fragmented Nuclei (%) [1]: 6%
Population Healthy Nuclei (%) [1]: 74%
Population Hoechst High Intensity Objects (%) [1]: 8%
Population Membrane Permeable-Phenotype (%) [1]: 0%
Population Mitochondria Different-Phenotype (%) [1]: 68%
Population Mitotic Cells (%) [1]: 54%
Population Normal (%) [1]: 91%
Population Pyknosed Nuclei (%) [1]: 18%
Population Tubulin-Different-Phenotype (%) [1]: 59%
Total Cell Count [1]: 391
Population Hoechst High Intensity Objects (%) [2]: 12%
Population Mitochondria Different-Phenotype (%) [2]: 75%
Population Normal (%) [2]: 87%
Population Pyknosed Nuclei (%) [2]: 19%
Population Tubulin-Different-Phenotype (%) [2]: 43%
Total Cell Count [2]: 322
Population Apoptotic (%) [3]: 80%
Population Fragmented Nuclei (%) [3]: 8%
Population Healthy Nuclei (%) [3]: 68%
Population Hoechst High Intensity Objects (%) [3]: 15%
Population Membrane Permeable-Phenotype (%) [3]: 0%
Population Mitochondria Different-Phenotype (%) [3]: 97%
Population Mitotic Cells (%) [3]: 20%
Population Normal (%) [3]: 84%
Population Pyknosed Nuclei (%) [3]: 22%
Population Tubulin-Different-Phenotype (%) [3]: 59%
Total Cell Count [3]: 316
Population Apoptotic (%) [4]: 79%
Population Fragmented Nuclei (%) [4]: 5%
Population Healthy Nuclei (%) [4]: 74%
Population Hoechst High Intensity Objects (%) [4]: 16%
Population Normal (%) [4]: 83%
Population Pyknosed Nuclei (%) [4]: 19%
Population Tubulin-Different-Phenotype (%) [4]: 65%
Total Cell Count [4]: 304
Population Apoptotic (%) [5]: 36%
Population Fragmented Nuclei (%) [5]: 8%
Population Healthy Nuclei (%) [5]: 79%
Population Hoechst High Intensity Objects (%) [5]: 4%
Population Membrane Permeable-Phenotype (%) [5]: 0%
Population Mitochondria Different-Phenotype (%) [5]: 50%
Population Mitotic Cells (%) [5]: 63%
Population Normal (%) [5]: 95%
Population Pyknosed Nuclei (%) [5]: 11%
Population Tubulin-Different-Phenotype (%) [5]: 41%
Total Cell Count [5]: 508
Population Apoptotic (%) [6]: 41%
Population Healthy Nuclei (%) [6]: 75%
Population Hoechst High Intensity Objects (%) [6]: 7%
Population Mitochondria Different-Phenotype (%) [6]: 70%
Population Mitotic Cells (%) [6]: 58%
Population Normal (%) [6]: 92%
Population Pyknosed Nuclei (%) [6]: 16%
Population Tubulin-Different-Phenotype (%) [6]: 44%
Total Cell Count [6]: 356
Population Apoptotic (%) [7]: 75%
Population Fragmented Nuclei (%) [7]: 5%
Population Healthy Nuclei (%) [7]: 70%
Population Hoechst High Intensity Objects (%) [7]: 21%
Population Membrane Permeable-Phenotype (%) [7]: 0%
Population Mitochondria Different-Phenotype (%) [7]: 98%
Population Mitotic Cells (%) [7]: 24%
Population Normal (%) [7]: 78%
Population Pyknosed Nuclei (%) [7]: 23%
Population Tubulin-Different-Phenotype (%) [7]: 53%
Total Cell Count [7]: 303
Population Apoptotic (%) [8]: 69%
Population Fragmented Nuclei (%) [8]: 7%
Population Healthy Nuclei (%) [8]: 73%
Population Hoechst High Intensity Objects (%) [8]: 20%
Population Mitochondria Different-Phenotype (%) [8]: 97%
Population Mitotic Cells (%) [8]: 30%
Population Normal (%) [8]: 79%
Population Pyknosed Nuclei (%) [8]: 18%
Population Tubulin-Different-Phenotype (%) [8]: 48%
Total Cell Count [8]: 315
Population Apoptotic (%) [9]: 32%
Population Fragmented Nuclei (%) [9]: 10%
Population Healthy Nuclei (%) [9]: 78%
Population Hoechst High Intensity Objects (%) [9]: 4%
Population Membrane Permeable-Phenotype (%) [9]: 0%
Population Mitochondria Different-Phenotype (%) [9]: 39%
Population Mitotic Cells (%) [9]: 67%
Population Normal (%) [9]: 95%
Population Pyknosed Nuclei (%) [9]: 10%
Population Tubulin-Different-Phenotype (%) [9]: 27%
Total Cell Count [9]: 747
Population Apoptotic (%) [10]: 45%
Population Healthy Nuclei (%) [10]: 76%
Population Hoechst High Intensity Objects (%) [10]: 6%
Population Mitochondria Different-Phenotype (%) [10]: 59%
Population Mitotic Cells (%) [10]: 54%
Population Normal (%) [10]: 93%
Population Pyknosed Nuclei (%) [10]: 13%
Population Tubulin-Different-Phenotype (%) [10]: 31%
Total Cell Count [10]: 471
Population Apoptotic (%) [11]: 76%
Population Fragmented Nuclei (%) [11]: 11%
Population Healthy Nuclei (%) [11]: 73%
Population Hoechst High Intensity Objects (%) [11]: 28%
Population Membrane Permeable-Phenotype (%) [11]: 0%
Population Mitochondria Different-Phenotype (%) [11]: 97%
Population Mitotic Cells (%) [11]: 23%
Population Normal (%) [11]: 71%
Population Pyknosed Nuclei (%) [11]: 14%
Population Tubulin-Different-Phenotype (%) [11]: 67%
Total Cell Count [11]: 365
Population Apoptotic (%) [12]: 56%
Population Fragmented Nuclei (%) [12]: 13%
Population Hoechst High Intensity Objects (%) [12]: 18%
Population Mitochondria Different-Phenotype (%) [12]: 93%
Population Mitotic Cells (%) [12]: 43%
Population Normal (%) [12]: 81%
Population Pyknosed Nuclei (%) [12]: 13%
Population Tubulin-Different-Phenotype (%) [12]: 56%
Total Cell Count [12]: 385
